For data set [1], the system named is Homo sapiens. Nature of the data set: Drug metabolism in human assessed as metabolite level treated with 800 mg, po of danazol in urine after 24 hrs by TLC analysis. The data set is classed as ADME, organism-based. Particulars: in vivo. Summed up:
(§1)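 Urine was collected from one subject given 800 mg/day orally for 7 days. Metabolites were isolated from the urine, purified in separate chromatographic systems, and identified against synthetic reference material by UV spectra in methanol and by mass spectra.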

Data set [2] has as its system Rattus norvegicus. Briefly: Inhibition of pituitary gonadotropin activity in rat assessed as decrease of ventral prostate weight at 100 mg/kg, po for 14 days. In kind it is functional, organism-based. More on the design: dose 100 mg/kg. Particulars: Pituitary gland. Summed up: (§2)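 Mature male rats were dosed orally at 100 mg/kg in ethanol-oil vehicle for 14 days. Ventral prostate, seminal vesicle and testicular weights were then compared against controls for significance.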

Data set [3] deals with Rattus norvegicus. Briefly: Inhibition of pituitary gonadotropin activity in rat assessed as decrease of seminal vesicles weight at 100 mg/kg, po for 14 days. In kind it is functional, organism-based. Details: dose 100 mg/kg. The following applies: Pituitary gland. Summed up: as §2
The test system of data set [4] is Rattus norvegicus. Briefly: Inhibition of pituitary gonadotropin activity in rat assessed as decrease of testicular weight at 100 mg/kg, po for 14 days. The data set is classed as functional, organism-based. Details: dose 100 mg/kg. Particulars: Pituitary gland. Summed up: as §2
The test system of data set [5] is Rattus norvegicus. Briefly: Inhibition of pituitary gonadotropin activity in rat assessed as decrease of ovarian weight at 50 mg/kg, sc for 14 days. Particulars: Pituitary gland.
Data set [6] deals with Rattus norvegicus. Nature of the data set: Inhibition of pituitary gonadotropin activity in rat assessed as decrease of number of vaginal estrous days at 50 mg/kg, sc for 14 days. The following applies: Pituitary gland.
Data set [7] concerns Rattus norvegicus. Nature of the data set: Inhibition of pituitary gonadotropin activity in rat assessed as decrease of ovarian weight at 25 mg/kg, sc for 14 days. Particulars: Pituitary gland.
In data set [8] the test system is Rattus norvegicus. Nature of the data set: Inhibition of pituitary gonadotropin activity in rat assessed as decrease of number of vaginal estrous days at 25 mg/kg, sc for 14 days. Particulars: Pituitary gland.
Data set [9] can be described thus: Drug metabolism in rhesus monkey assessed as metabolite level in urine treated with at 50 mg/kg, po bid of danazol after 24 hrs by TLC analysis. The data set is classed as ADME, organism-based, Macaca mulatta. More on the design: dose 50 mg/kg, route oral. Particulars: in vivo.
Data set [10] in a line: Drug metabolism in rhesus monkey assessed as 17-hydroxy-17alpha-pregn-4-en-20-yn-3-one level in urine at 50 mg/kg, po bid after 24 hrs by TLC analysis. In kind it is ADME, organism-based, Macaca mulatta. Details: dose 50 mg/kg, route oral. The following applies: in vivo.
Data set [11] has as its system Homo sapiens. Nature of the data set: Drug metabolism in human assessed as 17-hydroxy-2alpha-(hydroxymethyl)-17apregn-4-en-20-yn-3-one level in urine at 800 mg, po after 24 hrs by TLC analysis. The data set is classed as ADME, organism-based. Particulars: in vivo. Summed up:
as §1

Data set [12] deals with Homo sapiens. Nature of the data set: Drug metabolism in human assessed as 17-hydroxy-2-(hydroxymethyl)-17alpha-pregna-1,4-dien-20-yn-3-one level in urine at 800 mg, po after 24 hrs by TLC analysis. The following applies: in vivo. In kind it is ADME, organism-based. An outline of the steps: as §1
Data set [13] concerns Homo sapiens. Briefly: Drug metabolism in human assessed as 6beta,17-dihydroxy-2alpha-(hydroxymethyl)-17alpha-pregn-4-en-20-yn-3-one level in urine at 800 mg, po after 24 hrs by TLC analysis. In kind it is ADME, organism-based. Particulars: in vivo. Summed up:
as §1

For data set [14], the system named is Homo sapiens. Nature of the data set: Drug metabolism in human assessed as 6beta,17-dihydroxy-2-(hydroxymethyl)-17alpha-pregna-1,4-dien-20-yn-3-one level in urine at 800 mg, po after 24 hrs by TLC analysis. In kind it is ADME, organism-based. Particulars: in vivo. An outline of the steps:
as §1

Data set [15] deals with Rattus norvegicus. Nature of the data set: Inhibition of pituitary gonadotropin activity in rat assessed as decrease of ovarian weight at 20 mg/kg, sc for 14 days. Particulars: Pituitary gland.
Data set [16] has as its system Rattus norvegicus. Briefly: Inhibition of pituitary gonadotropin activity in rat assessed as decrease of number of vaginal estrous days at 20 mg/kg, sc for 14 days. The following applies: Pituitary gland.

Active and inactive are the calls of the source. The calls are words filed in the database; no cut-off is given here.

Our source for the Drug metabolism and inhibition values is ChEMBL document CHEMBL3244010, “Isolation, synthesis, and biological activity of five metabolites of danazol” (J Med Chem, 1977).

Consider `C#C[C@]1(O)CC[C@H]2[C@@H]3CCC4=CC(=O)[C@H](CO)C[C@]4(C)[C@H]3CC[C@@]21C`, for which the Drug metabolism result in the data set with Homo sapiens [1] is on record as “metabolite_detected”. Besides, the inhibition result in the data set on Rattus norvegicus [2], with Rattus norvegicus [3], in the data set with Rattus norvegicus [4], in the data set with Rattus norvegicus [5] and in the data set with Rattus norvegicus [6] was “inactive” throughout.

`C#C[C@]1(O)CC[C@H]2[C@@H]3CCC4=CC(=O)C(CO)=C[C@]4(C)[C@H]3CC[C@@]21C`: in the data set with Homo sapiens [1], the Drug metabolism result is reported as “metabolite_detected”. The inhibition result with Rattus norvegicus [2], in the data set with Rattus norvegicus [3], in the data set with Rattus norvegicus [4], in the data set with Rattus norvegicus [7] and with Rattus norvegicus [8] was “inactive” each time.

On to `C#C[C@]1(O)CC[C@H]2[C@@H]3C[C@@H](O)C4=CC(=O)[C@H](CO)C[C@]4(C)[C@H]3CC[C@@]21C`, for which the Drug metabolism result in the data set with Homo sapiens [1] was “metabolite_detected”. The inhibition entry with Rattus norvegicus [2], in the data set on Rattus norvegicus [3], in the data set on Rattus norvegicus [4], in the data set with Rattus norvegicus [5] and in the data set with Rattus norvegicus [6] was “inactive” each time.

With `C#C[C@]1(O)CC[C@H]2[C@@H]3C[C@@H](O)C4=CC(=O)C(CO)=C[C@]4(C)[C@H]3CC[C@@]21C`, the Drug metabolism result with Homo sapiens [1] is listed as “metabolite_detected”. For the same compound, the inhibition result in the data set with Rattus norvegicus [2], in the data set with Rattus norvegicus [3], with Rattus norvegicus [4], in the data set on Rattus norvegicus [5] and in the data set on Rattus norvegicus [6] was “inactive” each time.

With `C#C[C@]1(O)CC[C@H]2[C@@H]3CCC4=CC(=O)CC[C@]4(C)[C@H]3CC[C@@]21C` [ETHISTERONE], the Drug metabolism result in data set [9] is “metabolite_detected”. Besides, the inhibition result in the data set with Rattus norvegicus [2], in the data set on Rattus norvegicus [3], in the data set on Rattus norvegicus [4], with Rattus norvegicus [7] and in the data set on Rattus norvegicus [8] was “inactive” each time.

On to `C#C[C@]1(O)CC[C@H]2[C@@H]3CCC4=Cc5oncc5C[C@]4(C)[C@H]3CC[C@@]21C` [DANAZOL], for which the Drug metabolism entry (in data set [10]; in the data set with Homo sapiens [11]; with Homo sapiens [12]; in the data set with Homo sapiens [13]; in the data set with Homo sapiens [14]) was “metabolite_detected” throughout. For the same compound, the inhibition result in the data set on Rattus norvegicus [2], with Rattus norvegicus [3], in the data set on Rattus norvegicus [4], in the data set on Rattus norvegicus [15] and in the data set on Rattus norvegicus [16] was “Active” in each case.
